Data as given in ChEMBL document CHEMBL4145686, “Discovery of a Potent and Selective Steroidal Glucocorticoid Receptor Antagonist (ORIC-101)” (J Med Chem, 2018).
pIC50: −log10 of the molar value.

How the values were obtained:
androgen receptor (AR) = target: T1, androgen receptor (AR) (Homo sapiens, UniProt P10275); assay: Agonist activity at AR (unknown origin) expressed in human LNCaP cells incubated for 20 hrs by luciferase reporter gene assay relative to mifepristone; assay type: cell-based; conditions: human LNCaP cells expressing AR
T1 sequence (P10275 whole entry): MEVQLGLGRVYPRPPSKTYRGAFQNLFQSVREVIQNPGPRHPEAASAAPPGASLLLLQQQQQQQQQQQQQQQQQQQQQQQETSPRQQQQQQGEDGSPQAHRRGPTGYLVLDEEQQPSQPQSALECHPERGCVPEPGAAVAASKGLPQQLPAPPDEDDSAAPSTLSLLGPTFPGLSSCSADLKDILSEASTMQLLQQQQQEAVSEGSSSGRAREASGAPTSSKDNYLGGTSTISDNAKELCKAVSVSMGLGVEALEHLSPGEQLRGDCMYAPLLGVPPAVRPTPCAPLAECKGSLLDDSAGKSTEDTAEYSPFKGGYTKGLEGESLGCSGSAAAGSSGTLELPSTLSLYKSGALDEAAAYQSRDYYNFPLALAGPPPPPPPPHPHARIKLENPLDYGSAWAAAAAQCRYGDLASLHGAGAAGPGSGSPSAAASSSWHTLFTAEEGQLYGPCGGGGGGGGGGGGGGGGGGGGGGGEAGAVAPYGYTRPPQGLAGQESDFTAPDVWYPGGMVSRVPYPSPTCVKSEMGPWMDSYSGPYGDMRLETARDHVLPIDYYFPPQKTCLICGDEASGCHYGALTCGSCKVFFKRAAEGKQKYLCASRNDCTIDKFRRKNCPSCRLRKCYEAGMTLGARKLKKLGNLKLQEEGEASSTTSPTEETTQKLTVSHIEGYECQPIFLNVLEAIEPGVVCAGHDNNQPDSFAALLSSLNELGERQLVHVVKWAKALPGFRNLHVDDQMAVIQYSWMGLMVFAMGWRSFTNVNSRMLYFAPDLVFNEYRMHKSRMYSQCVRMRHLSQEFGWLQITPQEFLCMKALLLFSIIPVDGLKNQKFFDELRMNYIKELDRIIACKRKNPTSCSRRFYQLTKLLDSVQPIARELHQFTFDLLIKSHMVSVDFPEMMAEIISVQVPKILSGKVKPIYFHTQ

Androgen receptor [1] = target: T2, Androgen receptor (Homo sapiens, UniProt P10275); assay: Antagonist activity at AR (unknown origin) expressed in human LNCaP cells assessed as reduction in R1881-induced response incubated for 20 hrs by luciferase reporter gene assay; assay type: cell-based
T2 sequence (P10275 whole entry): T1 sequence (P10275 whole entry)

Androgen receptor [2] = target: T2, Androgen receptor; assay: Agonist activity at AR in human LNAR cells assessed as increase in PSA gene expression at 100 nM incubated for 24 hrs by RT-qPCR method; assay type: cell-based; conditions: 0.1 µM
[3] = Oral bioavailability in rat at 5 mg/kg; assay type: ADME, organism-based; conditions: in vivo
[4] = Clearance in mouse at 0.5 mg/kg, iv; assay type: ADME, organism-based; conditions: in vivo
[5] = Oral bioavailability in mini pig at 10 mg/kg; assay type: ADME, organism-based, Sus scrofa; conditions: in vivo
[6] = Cmax in mini pig at 10 mg/kg, po; assay type: ADME, organism-based, Sus scrofa; set-up: dose 10 mg/kg, route oral; conditions: in vivo
[7] = Unbound fraction in human plasma relative to mifepristone; assay type: ADME, cell-free
Estrogen receptor = target: T3, Estrogen receptor (Homo sapiens, UniProt P03372); assay: Binding affinity to untagged human recombinant full length ERalpha expressed in insect cells up to 1 uM by Fluormone ES2 Green displacement based assay
T3 sequence (P03372 whole entry): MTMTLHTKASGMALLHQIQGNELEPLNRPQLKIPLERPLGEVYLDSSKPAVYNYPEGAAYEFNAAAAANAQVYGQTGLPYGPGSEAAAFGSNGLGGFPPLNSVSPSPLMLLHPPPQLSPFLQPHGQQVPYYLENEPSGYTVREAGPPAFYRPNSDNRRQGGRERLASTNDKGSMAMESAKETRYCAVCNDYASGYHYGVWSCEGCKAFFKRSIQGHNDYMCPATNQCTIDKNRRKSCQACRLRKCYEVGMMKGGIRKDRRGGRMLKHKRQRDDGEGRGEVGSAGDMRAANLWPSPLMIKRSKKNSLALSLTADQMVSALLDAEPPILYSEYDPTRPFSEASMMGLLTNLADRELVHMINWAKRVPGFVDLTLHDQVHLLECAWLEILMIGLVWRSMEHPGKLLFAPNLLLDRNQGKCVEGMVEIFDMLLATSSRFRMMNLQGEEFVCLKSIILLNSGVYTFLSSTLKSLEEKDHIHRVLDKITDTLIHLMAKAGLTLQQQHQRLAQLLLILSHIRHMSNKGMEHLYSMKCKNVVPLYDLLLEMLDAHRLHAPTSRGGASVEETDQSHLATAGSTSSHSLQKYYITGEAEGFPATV

Glucocorticoid receptor = target: T4, Glucocorticoid receptor (Sus scrofa, UniProt Q9N1U3); assay: Antagonist activity at GR in mini pig PBMC assessed as reduction in dexamethasone-induced FKBP5 gene expression incubated for 24 hrs by RT-qPCR method; assay type: cell-based
T4 sequence (Q9N1U3 whole entry): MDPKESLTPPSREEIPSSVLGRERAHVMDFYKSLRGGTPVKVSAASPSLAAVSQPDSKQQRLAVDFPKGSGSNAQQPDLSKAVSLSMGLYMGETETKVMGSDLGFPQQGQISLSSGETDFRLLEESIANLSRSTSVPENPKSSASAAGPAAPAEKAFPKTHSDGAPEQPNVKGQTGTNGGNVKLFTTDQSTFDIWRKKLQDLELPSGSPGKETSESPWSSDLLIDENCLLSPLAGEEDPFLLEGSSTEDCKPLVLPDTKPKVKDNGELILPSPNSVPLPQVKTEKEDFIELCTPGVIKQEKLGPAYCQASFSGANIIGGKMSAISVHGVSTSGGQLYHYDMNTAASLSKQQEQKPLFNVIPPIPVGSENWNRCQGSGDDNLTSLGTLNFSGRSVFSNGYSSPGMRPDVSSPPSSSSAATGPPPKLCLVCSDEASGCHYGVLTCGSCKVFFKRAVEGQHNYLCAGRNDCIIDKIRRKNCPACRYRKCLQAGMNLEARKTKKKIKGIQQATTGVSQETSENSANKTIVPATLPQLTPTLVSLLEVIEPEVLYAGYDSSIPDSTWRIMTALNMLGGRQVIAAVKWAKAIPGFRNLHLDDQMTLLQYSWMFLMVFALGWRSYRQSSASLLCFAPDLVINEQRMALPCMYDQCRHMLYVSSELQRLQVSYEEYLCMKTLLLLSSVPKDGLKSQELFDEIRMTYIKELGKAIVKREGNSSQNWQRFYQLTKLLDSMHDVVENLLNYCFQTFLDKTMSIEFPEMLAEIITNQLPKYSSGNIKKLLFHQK

Mus musculus = assay: In-vivo antagonist activity at GR in nude mouse xenografted with human OVCAR5 cells assessed as reduction in dexamethasone-induced FKBP5 gene expression at 25 to 75 mg/kg, po dosed as gavage and measured after 6 hrs by RT-qPCR method; assay type: functional, organism-based
Method in brief: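 OVCAR5 xenograft mice received dexamethasone 0.5 mg/kg by intraperitoneal injection with or without a single oral gavage dose of the antagonist at 25, 50 or 75 mg/kg. Tumors and plasma collected 6 h later. Tumor FKBP5 mRNA measured by RT-qPCR. Unbound plasma concentration of the antagonist determined, n = 4 mice per group. FKBP5 effects tested by one-way ANOVA with Dunnett's test versus the vehicle group.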

**Q.** Which Emax at 20 h (androgen receptor (AR)) does the source give for `CC(C)N(C)c1ccc([C@H]2C[C@@]3(C)[C@@H](CC[C@@]3(O)C#CC(C)(C)C)[C@@H]3CCC4=CC(=O)CC[C@@H]4[C@H]32)cc1` here?
**A.** Its Emax at 20 h is 11%.

**Q.** And the pIC50 (Androgen receptor [1])?
**A.** The pIC50 was 6.32.

**Q.** What about the Activity (Androgen receptor [2]) of the same compound?
**A.** The Activity was “Not Active”.

**Q.** What about the bioavailability [3] of the same compound?
**A.** Its bioavailability is 24%.

**Q.** What about the clearance [4] of the same compound?
**A.** Its clearance is 1.63 L/h/kg.

**Q.** What about the bioavailability [5] of the same compound?
**A.** The bioavailability was 20%.

**Q.** What about the Cmax [6] of the same compound?
**A.** The Cmax was 0.153 µg/mL.

**Q.** What about the Ratio [7] of the same compound?
**A.** Its Ratio is 10.

**Q.** And the Activity (Estrogen receptor)?
**A.** Its Activity is “Not Active”.

**Q.** What about the pIC50 (Glucocorticoid receptor) of the same compound?
**A.** Its pIC50 is 7.41.

**Q.** What about the inhibition (Mus musculus) of the same compound?
**A.** The inhibition was “Dose-dependent effect”.
